Experimental data published in ChEMBL document CHEMBL1127752, “Synthesis and antitumor activity of novel mitomycin derivatives containing functional groups at the C-6-methyl position” (J Med Chem, 1994).
pIC50: −log10 of the molar value.

Tests used:
HeLa = experiment: In vitro anticellular activity tested against HeLa S3 cells; type: functional, cell-based; settings: Homo sapiens
Summary of the method: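 HeLa S3 cells seeded on day 0, then exposed to drug for 1 h on day 1; anticellular activity determined by a previously described method.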

Mus musculus [1] = experiment: Effective dose that gave 50% inhibition of tumor growth was calculated towards sarcoma 180 cells which were inoculated subcutaneously to the axillary region of ddY mice; type: functional; settings: Mus musculus, 180, sc
Summary of the method: (§1)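 Sarcoma 180 cells implanted sc in the axillary region of ddY mice on day 0; compounds given iv on day 1. Tumor volume compared treated versus control (T/C). 50% growth-inhibitory dose calculated from the dose-response curve; optimal dose also recorded.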

CCRF S-180 [2] = experiment: Optimal dose towards sarcoma 180 cells, inoculated subcutaneously to the axillary region of ddY mice; type: functional, Mus musculus; summary of the method: as §1
Mus musculus [3] = experiment: In vivo antitumor activity against lymphatic leukemia P388 cells sensitive to mitomycin C (MMC) was measured as maximal increase in life span of the treated mice at optimal dose of 3.1 mg/kg; type: functional
Mus musculus [4] = experiment: In vivo antitumor activity against lymphatic leukemia P388 cells resistant to mitomycin C (MMC) was measured as maximal increase in life span of the treated mice at optimal dose of 3.1 mg/kg; type: functional
Mus musculus [5] = experiment: In vivo antitumor activity against lymphatic leukemia P388 cells sensitive to mitomycin C (MMC) was measured as maximal increase in life span of the treated mice at optimal dose of 13 mg/kg; type: functional
Mus musculus [6] = experiment: In vivo antitumor activity against lymphatic leukemia P388 cells resistant to mitomycin C (MMC) was measured as maximal increase in life span of the treated mice at optimal dose of 25 mg/kg; type: functional
Mus musculus [7] = experiment: In vivo antitumor activity against lymphatic leukemia P388 cells sensitive to mitomycin C (MMC) was measured as maximal increase in life span of the treated mice at optimal dose of 50 mg/kg; type: functional
CCRF S-180 [8] = experiment: Tumor volume of sarcoma 180 cells which were inoculated […] to the axillary region of ddY mice, after treatment; type: functional, Mus musculus
Mus musculus [9] = experiment: In vivo antitumor activity against lymphatic leukemia P388 cells resistant to mitomycin C (MMC) was measured as maximal increase in life span of the treated mice at optimal dose of 50 mg/kg; type: functional
Mus musculus [10] = experiment: In vivo antitumor activity against lymphatic leukemia P388 cells resistant to mitomycin C (MMC) was measured as maximal increase in life span of the treated mice at optimal dose of 46 mg/kg; type: functional
Mus musculus [11] = experiment: In vivo antitumor activity against lymphatic leukemia P388 cells resistant to mitomycin C (MMC) was measured as maximal increase in life span of the treated mice at optimal dose of 1.6 mg/kg; type: functional
Mus musculus [12] = experiment: In vivo antitumor activity against lymphatic leukemia P388 cells sensitive to mitomycin C (MMC) was measured as maximal increase in life span of the treated mice at optimal dose of 0.78 mg/kg; type: functional
Mus musculus [13] = experiment: In vivo antitumor activity against lymphatic leukemia P388 cells resistant to mitomycin C (MMC) was measured as maximal increase in life span of the treated mice at optimal dose of 13 mg/kg; type: functional

SMILES	pIC50 (HeLa)	also measured
C=CCOCC1=C(N)C(=O)C2=C(C1=O)N1C[C@@H]3N[C@@H]3[C@]1(OC)[C@@H]2COC(N)=O	5.26	–
COCC1=C(N)C(=O)C2=C(C1=O)N1C[C@H]3[C@H](N3C)[C@]1(O)[C@H]2COC(N)=O (some centres undefined)	< 4.09	–
CO[C@@]12[C@H](COC(N)=O)C3=C(C(=O)C(CSc4ccc(Cl)cc4)=C(N)C3=O)N1C[C@@H]1N[C@@H]12	4.28	–
CO[C@@]12[C@H](COC(N)=O)C3=C(C(=O)C(CSC4=NCCS4)=C(N)C3=O)N1C[C@@H]1N[C@@H]12	6.09	ED50 (Mus musculus [1]): 5.9 mg/kg; OD (CCRF S-180 [2]): 6.3 mg/kg; ILS at 3.1 mg/kg (Mus musculus [3]): 62%; ILS at 3.1 mg/kg (Mus musculus [4]): 64%
CCCCCCCCCCCCSCC1=C(N)C(=O)C2=C(C1=O)N1C[C@@H]3N[C@@H]3[C@]1(OC)[C@@H]2COC(N)=O	5.26	–
CO[C@@]12[C@H](COC(N)=O)C3=C(C(=O)C(CSc4nnc(C)s4)=C(N)C3=O)N1C[C@@H]1N[C@@H]12	5.96	–
CCSCC1=C(N)C(=O)C2=C(C1=O)N1C[C@@H]3N[C@@H]3[C@]1(OC)[C@@H]2COC(N)=O	5.66	–
COCC1=C(N)C(=O)C2=C(C1=O)N1CC3C(N3C)[C@]1(OC)[C@@H]2COC(N)=O (some centres undefined)	< 4.00	–
CO[C@@]12[C@H](COC(N)=O)C3=C(C(=O)C4=C(Nc5ccccc5SC4)C3=O)N1C[C@@H]1N[C@@H]12	6.51	ED50 (Mus musculus [1]): 35 mg/kg; OD (CCRF S-180 [2]): 100 mg/kg; ILS at 13 mg/kg (Mus musculus [5]): 36%; ILS at 25 mg/kg (Mus musculus [6]): 48%
CO[C@@]12[C@H](COC(N)=O)C3=C(C(=O)C(CSC4OC(CO)C(O)C(O)C4O)=C(N)C3=O)N1C[C@@H]1N[C@@H]12 (some centres undefined)	4.09	–
CO[C@@]12[C@H](COC(N)=O)C3=C(C(=O)C(CSc4ccccc4Br)=C(N)C3=O)N1C[C@@H]1N[C@@H]12	4.32	–
CO[C@@]12[C@H](COC(N)=O)C3=C(C(=O)C(CSC(C)C)=C(N)C3=O)N1C[C@@H]1N[C@@H]12	5.27	ED50 (Mus musculus [1]): 8.4 mg/kg; OD (CCRF S-180 [2]): 25 mg/kg; ILS at 50 mg/kg (Mus musculus [7]): 58%; ILS at 25 mg/kg (Mus musculus [6]): 30%
CO[C@@]12[C@H](COC(N)=O)C3=C(C(=O)C(CSc4ccc([N+](=O)[O-])cc4)=C(N)C3=O)N1C[C@@H]1N[C@@H]12	6.11	–
COC(=O)CCSCC1=C(N)C(=O)C2=C(C1=O)N1C[C@@H]3N[C@@H]3[C@]1(OC)[C@@H]2COC(N)=O	6.01	T/C (CCRF S-180 [8]): 0.63 min; OD (CCRF S-180 [2]): 3.1 mg/kg; ILS at 3.1 mg/kg (Mus musculus [3]): 69%
CO[C@@]12[C@H](COC(N)=O)C3=C(C(=O)C(CO)=C(N)C3=O)N1C[C@@H]1N[C@@H]12	< 4.54	–
CO[C@@]12[C@H](COC(N)=O)C3=C(C(=O)C(CSc4nc5ccccc5s4)=C(N)C3=O)N1C[C@@H]1N[C@@H]12	6.15	ED50 (Mus musculus [1]): 36 mg/kg; OD (CCRF S-180 [2]): 50 mg/kg; ILS at 13 mg/kg (Mus musculus [5]): 40%; ILS at 50 mg/kg (Mus musculus [9]): 57%
CO[C@@]12[C@H](COC(N)=O)C3=C(C(=O)C(CSc4ccccc4Cl)=C(N)C3=O)N1C[C@@H]1N[C@@H]12	5.14	–
CO[C@@]12[C@H](COC(N)=O)C3=C(C(=O)C(CSCC(O)CO)=C(N)C3=O)N1C[C@@H]1N[C@@H]12 (some centres undefined)	< 4.00	–
COC1=C(C)C(=O)C2=C(C1=O)[C@@H](COC(N)=O)[C@@]1(OC)[C@H]3N[C@H]3CN21 [MITOMYCIN A]	8.62	–
COc1ccccc1SCC1=C(N)C(=O)C2=C(C1=O)N1C[C@@H]3N[C@@H]3[C@]1(OC)[C@@H]2COC(N)=O	5.64	–
CO[C@@]12[C@H](COC(N)=O)C3=C(C(=O)C(CSc4ccc(O)cc4)=C(N)C3=O)N1C[C@@H]1N[C@@H]12	3.94	–
COCC1=C(OC)C(=O)C2=C(C1=O)N1CC3NC3[C@]1(OC)[C@@H]2COC(N)=O (some centres undefined)	6.92	–
CO[C@@]12[C@H](COC(N)=O)C3=C(C(=O)C(CSc4nccn4C)=C(N)C3=O)N1C[C@@H]1N[C@@H]12	6.12	–
CO[C@@]12[C@H](COC(N)=O)C3=C(C(=O)C(CSc4ccccn4)=C(N)C3=O)N1C[C@@H]1N[C@@H]12	5.74	–

SMILES	pIC50 (HeLa)	also measured
CCCOCC1=C(N)C(=O)C2=C(C1=O)N1C[C@@H]3N[C@@H]3[C@]1(OC)[C@@H]2COC(N)=O	5.28	–
CO[C@@]12[C@H](COC(N)=O)C3=C(C(=O)C(CS(=O)(=O)C(C)C)=C(N)C3=O)N1C[C@@H]1N[C@@H]12	< 5.00	–
CO[C@@]12[C@H](COC(N)=O)C3=C(C(=O)C(CSCc4ccccc4)=C(N)C3=O)N1C[C@@H]1N[C@@H]12	5.66	–
CCCCOCC1=C(N)C(=O)C2=C(C1=O)N1C[C@@H]3N[C@@H]3[C@]1(OC)[C@@H]2COC(N)=O	4.72	–
CO[C@@]12[C@H](COC(N)=O)C3=C(C(=O)C(CSc4nnnn4C)=C(N)C3=O)N1C[C@@H]1N[C@@H]12	6.92	–
CO[C@@]12[C@H](COC(N)=O)C3=C(C(=O)C(COCc4ccccc4)=C(N)C3=O)N1C[C@@H]1N[C@@H]12	5.26	–
CO[C@@]12[C@H](COC(N)=O)C3=C(C(=O)C(CSc4ccccc4O)=C(N)C3=O)N1C[C@@H]1N[C@@H]12	5.66	ED50 (Mus musculus [1]): 22 mg/kg; OD (CCRF S-180 [2]): 46 mg/kg; ILS at 46 mg/kg (Mus musculus [10]): > 67%
COc1ccc(SCC2=C(N)C(=O)C3=C(C2=O)N2C[C@@H]4N[C@@H]4[C@]2(OC)[C@@H]3COC(N)=O)cc1	4.85	–
CO[C@@]12[C@H](COC(N)=O)C3=C(C(=O)C(CSc4ncc[nH]4)=C(N)C3=O)N1C[C@@H]1N[C@@H]12	4.04	–
CO[C@@]12[C@H](COC(N)=O)C3=C(C(=O)C(CSc4ncccn4)=C(N)C3=O)N1C[C@@H]1N[C@@H]12	6.02	ED50 (Mus musculus [1]): 8.9 mg/kg; OD (CCRF S-180 [2]): 13 mg/kg; ILS at 1.6 mg/kg (Mus musculus [11]): > 92%; ILS at 0.78 mg/kg (Mus musculus [12]): 58%
CO[C@@]12[C@H](COC(N)=O)C3=C(C(=O)C(CSc4cccs4)=C(N)C3=O)N1C[C@@H]1N[C@@H]12	5.31	ED50 (Mus musculus [1]): 29 mg/kg; OD (CCRF S-180 [2]): 46 mg/kg; ILS at 46 mg/kg (Mus musculus [10]): > 56%
CO[C@@]12[C@H](COC(N)=O)C3=C(C(=O)C4=C(NCCSC4)C3=O)N1C[C@@H]1N[C@@H]12	5.89	–
CO[C@@]12[C@H](COC(N)=O)C3=C(C(=O)C(CSC4OC(COC(C)=O)C(OC(C)=O)C(OC(C)=O)C4OC(C)=O)=C(N)C3=O)N1C[C@@H]1N[C@@H]12 (some centres undefined)	5.96	ED50 (Mus musculus [1]): 24 mg/kg; OD (CCRF S-180 [2]): 25 mg/kg; ILS at 13 mg/kg (Mus musculus [5]): 58%; ILS at 13 mg/kg (Mus musculus [13]): > 143%
CO[C@@]12[C@H](COC(N)=O)C3=C(C(=O)C(CSCCO)=C(N)C3=O)N1C[C@@H]1N[C@@H]12	< 4.00	–
CO[C@@]12[C@H](COC(N)=O)C3=C(C(=O)C(CSc4nc[nH]n4)=C(N)C3=O)N1C[C@@H]1N[C@@H]12	5.17	–
COCC1=C(N)C(=O)C2=C(C1=O)N1CC3NC3[C@]1(OC)[C@@H]2COC(N)=O (some centres undefined)	5.59	–
CO[C@@]12[C@H](COC(N)=O)C3=C(C(=O)C(CSc4nnnn4-c4ccccc4)=C(N)C3=O)N1C[C@@H]1N[C@@H]12	6.57	–
CO[C@@]12[C@H](COC(N)=O)C3=C(C(=O)C(CSc4ccccc4C(C)C)=C(N)C3=O)N1C[C@@H]1N[C@@H]12	4.57	–
CO[C@@]12[C@H](COC(N)=O)C3=C(C(=O)C(CSc4ncccc4O)=C(N)C3=O)N1C[C@@H]1N[C@@H]12	6.72	ED50 (Mus musculus [1]): 3.7 mg/kg; OD (CCRF S-180 [2]): 6.3 mg/kg; ILS at 3.1 mg/kg (Mus musculus [3]): 49%; ILS at 3.1 mg/kg (Mus musculus [4]): 26%
CO[C@@]12[C@H](COC(N)=O)C3=C(C(=O)C(C[S+]([O-])C(C)C)=C(N)C3=O)N1C[C@@H]1N[C@@H]12 (some centres undefined)	< 5.00	–
CO[C@@]12[C@H](COC(N)=O)C3=C(C(=O)C(CSc4nc(C)cc(C)n4)=C(N)C3=O)N1C[C@@H]1N[C@@H]12	5.96	OD (CCRF S-180 [2]): 6.3 mg/kg; ILS at 3.1 mg/kg (Mus musculus [3]): 50%
CO[C@@]12[C@H](COC(N)=O)C3=C(C(=O)C(CSc4nc5ccccc5o4)=C(N)C3=O)N1C[C@@H]1N[C@@H]12	5.29	–
CO[C@@]12[C@H](COC(N)=O)C3=C(C(=O)C(CSc4ccccc4)=C(N)C3=O)N1C[C@@H]1N[C@@H]12	6.00	ED50 (Mus musculus [1]): 6.1 mg/kg; OD (CCRF S-180 [2]): 22 mg/kg; ILS at 50 mg/kg (Mus musculus [7]): 45%
CO[C@@]12[C@H](COC(N)=O)C3=C(C(=O)C(CSCC4CC4)=C(N)C3=O)N1C[C@@H]1N[C@@H]12	5.96	ED50 (Mus musculus [1]): 13 mg/kg; OD (CCRF S-180 [2]): 25 mg/kg; ILS at 13 mg/kg (Mus musculus [5]): 43%; ILS at 1.6 mg/kg (Mus musculus [11]): > 115%
